This note sets out measurements from ChEMBL document CHEMBL4334422, “Toxicities and beneficial protection of H2S donors based on nonsteroidal anti-inflammatory drugs” (Medchemcomm, 2019).

Series [1] is described as follows: Toxicity in Wistar kyoto rat assessed as increase in heterochromatin in liver tissue at 10 mg/kg, ip administered for 14 days by TEM assay. The series is classed as organism-based. The settings on record: in vivo, 336 h. A digest of the protocol:
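After 14 days of daily intraperitoneal dosing at 10 mg/kg in WKY rats, with vehicle controls, liver and kidney were fixed in 4% glutaraldehyde. Ultrastructure was examined by transmission electron microscopy at 6000-, 10000- and 20000-fold magnification.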

Series [2] is described as follows: Toxicity in Wistar kyoto rat assessed as chromatin edge collection in liver tissue at 10 mg/kg, ip administered for 14 days by TEM assay. Particulars: in vivo, 336 h. The series is classed as organism-based. The method in brief: (§1)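 WKY rats were given 10 mg·kg⁻¹ intraperitoneally daily for 14 days, with vehicle-treated controls. Liver and kidney were collected and fixed in 4% glutaraldehyde. Tissue was examined after HE staining by light microscopy and by transmission electron microscopy at 6000, 10000 and 20000-fold.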

The nature of series [3]: Toxicity in Wistar kyoto rat assessed as reduction in intestinal mucosal congestion symptoms at 10 mg/kg, ip administered for 14 days by H and E staining based optical microscopic method. The format is organism-based. The settings on record: in vivo, 336 h. The method in brief: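 WKY rats, 3 per group, were dosed for 14 days, with the compound at 10 mg/kg per dose and the ibuprofen comparator at 6.1 mg/kg. Rats were anaesthetised with ether and killed by cervical dislocation. Stomach and intestine were sectioned at 5-10 µm, stained with haematoxylin and eosin, and examined by optical microscopy.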

Series [4] in a line: Toxicity in Wistar kyoto rat assessed as necrosis in renal tubular epithelial cells at 10 mg/kg, ip administered for 14 days by H and E staining based assay. The format is organism-based. The settings on record: in vivo, 336 h. A digest of the protocol:
(§2)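 WKY rats were dosed intraperitoneally at 10 mg/kg daily for 14 days, using the 10% 1,3-propanediol vehicle, with a vehicle control group. Liver and kidney were collected and fixed immediately in 4% glutaraldehyde. Sections were stained with haematoxylin and eosin and scored for structural change under light microscopy.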

Series [5] in a line: Toxicity in Wistar kyoto rat assessed as abnormal nuclear morphology in liver tissue at 10 mg/kg, ip administered for 14 days by TEM assay. The format is organism-based. Particulars: in vivo, 336 h. The method in brief: as §1
Series [6] is described as follows: Toxicity in Wistar kyoto rat assessed as swollen renal cells at 10 mg/kg, ip administered for 14 days by H and E staining based assay. The format is organism-based. Particulars: in vivo, 336 h. A digest of the protocol: as §2
The test system of series [7] is Rattus norvegicus. Kind of series: Antihypertensive activity in ip dosed spontaneously hypertensive Wistar kyoto rat assessed as reduction in systolic arterial pressure administered for 6 hrs and measured every 30 mins post treatment by tail-cuff method. The format is functional, organism-based. The method in brief:
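Male SHRs (8 weeks, 300 ± 25 g; 6 per group), given compound intraperitoneally once daily at 8 am in 0.5% (w/v) sodium carboxymethyl cellulose/DMSO 3/1 (v/v), 2 mL·kg⁻¹. Vehicle-treated SHR and WKY controls. SBP, DBP and heart rate were measured by tail-cuff on awake, restrained rats before dosing, then every 30 min for 6 h. Values are mean ± SD of four independent experiments.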

Series [8] deals with Rattus norvegicus. Kind of series: Cardioprotective activity in SHR rat assessed as change in muscle fiber nature at 10 mg/kg, ip administered for 14 days by TEM analysis. The series is classed as functional, organism-based. A digest of the protocol: (§3)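 SHRs were given 10 mg·kg⁻¹ intraperitoneally per day for 14 consecutive days, with an ibuprofen comparator and a normal control. Myocardial tissue was then removed. Sections were HE-stained for light microscopy and also examined by transmission electron microscopy at 6000, 10000 and 20000-fold.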

Series [9] relates to Rattus norvegicus. Kind of series: Cardioprotective activity in SHR rat assessed as neatly arrange myofibrils at 10 mg/kg, ip administered for 14 days by TEM analysis. The series is classed as functional, organism-based. A digest of the protocol: as §3

Activity calls are given as the source filed them. The rule behind the calls is not given here.

In the case of `CC(C)Cc1ccc(C(C)C(=O)Oc2ccc(C(N)=S)cc2)cc1` (centres undefined), the Activity result in series [1] is “Toxic”; in series [2] it was “Toxic”; in [3] it was “Non-Toxic”; in [4], “Toxic”; in [5] it was “Toxic”.
With `CC(C)Cc1ccc(C(C)C(=O)Oc2ccc(-c3cc(=S)ss3)cc2)cc1` (centres undefined), the Activity result in [6] is recorded as “Toxic”.
For `CC(=O)Nc1ccc(OC(=O)CCCCC2CCSS2)cc1` (centres undefined), the Activity entry in series [7] is “Dose-dependent effect”. Besides, the outcome in [8] and in series [9] was Active.
